pIC50: −log10 of the molar value. Activity calls are given as the source filed them. The rule behind the calls is not given here.
Columns and labels:
[1] = Antiproliferative activity against human Glioma (G22) patient derived xenograft cells at 5 uM after 72 hrs by cyquant assay; type: functional, Glioma cell
[2] = Antiproliferative activity against human Glioma (G12) patient derived xenograft cells at 5 uM after 72 hrs by cyquant assay; type: functional, Glioma cell
MDA-MB-231 [3] = test: Antiproliferative activity against human MDA-MB-231 cells at 5 uM for 72 hrs by cyquant assay; type: functional, cell-based
MCF7 = test: Anticlonogenic activity against human MCF7 cells for 72 hrs measured after 4 weeks by crystal-violet staining based assay; type: functional, cell-based
Summary of the method: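 Single-cell seeding at 250 cells per well; cells treated once the next day for 72 h with 0–5 μM compound, then grown until large colonies were visible (NIH3T3 1 week, MDA-MB-231 and U251MG 2 weeks, MCF-7 4 weeks). Colonies stained with crystal violet for 4 h, imaged and counted.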

[4] = target: Signal transducer and activator of transcription 3 (Mus musculus) (UniProt P42227); test: Inhibition of Stat3 dimer DNA binding activity in EGF-stimulated mouse NIH3T3 nuclear extract expressing human EGFR assessed as residual activity at 5 uM preincubated for 30 mins followed by addition of radiolabeled probe hSIE for 30 mins by EMSA
Sequence of Signal transducer and activator of transcription 3 (Mus musculus) (P42227 whole entry): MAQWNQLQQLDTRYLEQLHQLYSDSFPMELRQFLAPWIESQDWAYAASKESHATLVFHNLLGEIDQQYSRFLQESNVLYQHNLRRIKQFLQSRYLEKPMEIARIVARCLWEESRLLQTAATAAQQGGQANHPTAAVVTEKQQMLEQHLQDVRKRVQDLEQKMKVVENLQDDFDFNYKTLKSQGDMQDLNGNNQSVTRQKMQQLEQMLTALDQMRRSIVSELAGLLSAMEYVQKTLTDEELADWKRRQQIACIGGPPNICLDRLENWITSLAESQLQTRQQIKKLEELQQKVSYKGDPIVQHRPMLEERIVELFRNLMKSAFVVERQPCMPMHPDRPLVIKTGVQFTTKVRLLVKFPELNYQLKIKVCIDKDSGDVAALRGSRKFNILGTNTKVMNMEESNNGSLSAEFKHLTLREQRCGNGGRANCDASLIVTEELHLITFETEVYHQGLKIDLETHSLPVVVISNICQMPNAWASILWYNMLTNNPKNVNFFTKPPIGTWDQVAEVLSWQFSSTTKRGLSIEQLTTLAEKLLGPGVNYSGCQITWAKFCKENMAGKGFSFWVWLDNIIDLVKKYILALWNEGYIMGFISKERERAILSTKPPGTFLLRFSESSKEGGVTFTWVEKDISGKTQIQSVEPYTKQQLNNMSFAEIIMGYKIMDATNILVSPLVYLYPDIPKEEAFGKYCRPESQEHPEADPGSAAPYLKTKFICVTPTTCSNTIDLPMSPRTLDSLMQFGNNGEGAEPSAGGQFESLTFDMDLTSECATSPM

[5] = target: T1, Signal transducer and activator of transcription 1 (Mus musculus) (UniProt P42225); test: Inhibition of Stat1 dimer DNA binding activity in EGF-stimulated mouse NIH3T3 nuclear extract expressing human EGFR assessed as residual activity at 5 uM preincubated for 30 mins followed by addition of radiolabeled probe hSIE for 30 mins by EMSA
T1 sequence (whole entry): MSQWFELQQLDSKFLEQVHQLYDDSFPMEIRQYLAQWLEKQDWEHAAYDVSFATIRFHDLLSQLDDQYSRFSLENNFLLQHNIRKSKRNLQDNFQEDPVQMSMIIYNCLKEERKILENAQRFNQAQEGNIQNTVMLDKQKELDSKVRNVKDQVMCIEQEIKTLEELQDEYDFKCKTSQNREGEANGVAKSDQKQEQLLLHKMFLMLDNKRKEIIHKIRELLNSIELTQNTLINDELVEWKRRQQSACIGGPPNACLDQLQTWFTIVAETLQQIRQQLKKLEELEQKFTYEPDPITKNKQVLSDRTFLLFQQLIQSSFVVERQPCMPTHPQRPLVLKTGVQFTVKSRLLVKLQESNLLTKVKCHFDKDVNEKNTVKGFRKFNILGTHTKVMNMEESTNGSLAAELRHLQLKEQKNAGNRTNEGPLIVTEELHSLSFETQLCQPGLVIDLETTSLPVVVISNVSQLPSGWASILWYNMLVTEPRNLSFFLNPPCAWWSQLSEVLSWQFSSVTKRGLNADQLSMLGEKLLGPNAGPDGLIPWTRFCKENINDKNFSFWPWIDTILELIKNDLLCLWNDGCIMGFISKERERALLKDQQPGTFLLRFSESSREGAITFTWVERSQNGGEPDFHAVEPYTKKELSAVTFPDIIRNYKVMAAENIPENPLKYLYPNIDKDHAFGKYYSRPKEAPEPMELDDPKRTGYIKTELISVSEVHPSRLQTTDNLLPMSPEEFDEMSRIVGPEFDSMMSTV

NIH3T3 [6] = test: Inhibition of Stat5 dimer DNA binding activity in EGF-stimulated mouse NIH3T3 nuclear extract expressing human EGFR at 5 uM preincubated for 30 mins followed by addition of radiolabeled probe MGFe for 30 mins by EMSA; type: cell-free
[7] = target: T1, Signal transducer and activator of transcription 1 (Mus musculus); test: Inhibition of Stat1 dimer DNA binding activity in EGF-stimulated mouse NIH3T3 nuclear extract expressing human EGFR at 5 uM preincubated for 30 mins followed by addition of radiolabeled probe hSIE for 30 mins by EMSA
[8] = target: T2, Signal transducer and activator of transcription 3 (Homo sapiens, UniProt P40763); test: Inhibition of Stat3 activity in human U251MG cells assessed as phosphorylated Stat3 level at 5 uM by immunoblot analysis; type: cell-based; details: U-251, TDE = time-dependent effect
T2 sequence (P40763 whole entry): as the sequence (P42227 whole entry) above, with D760E counted along it

[9] = target: T2, Signal transducer and activator of transcription 3; test: Inhibition of Stat3 activity in human U251MG cells assessed as phosphorylated Stat3 level after 2 hrs by immunoblot analysis; type: cell-based; details: U-251
Summary of the method: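 U251MG cells treated with 5 μM compound for 0–24 h, or with 0–5 μM for 2 h. Whole-cell lysates immunoblotted for pStat3, Stat3, GAPDH. Control was 0.025% DMSO-treated cells.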

[10] = target: T2, Signal transducer and activator of transcription 3; test: Inhibition of Stat3 activity in human glioma (G22) patient-derived mouse xenograft cells assessed as phosphorylated Stat3 level at 5 uM after 3 hrs by immunoblot analysis
Summary of the method: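 Cultured G22 glioma patient-derived mouse xenograft cells (DMEM, 5–10% heat-inactivated FBS) treated with 5 μM compound for 0–24 h. Whole-cell lysates immunoblotted for pStat3, Stat3, GAPDH.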

[11] = target: T1, Signal transducer and activator of transcription 1 (Mus musculus); test: Modulation of EGF-induced Stat1 phosphorylation in mouse NIH3T3 cells expressing human EGFR at 5 uM preincubated for 3 hrs followed by stimulation with 1 ug/ml EGF for 12 mins by immunoblot analysis; type: cell-based
Summary of the method: (§1)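 Whole-cell lysates of equal total protein from NIH3T3/hEGFR fibroblasts, pretreated with or without 5 μM compound (control 0.025% DMSO) for 3 h, then stimulated with 1 μg/ml EGF for 12 min. SDS-PAGE immunoblotting for pStat1/Stat1 and pStat5/Stat5 with β-actin or GAPDH loading controls. Representative of 2–4 independent determinations.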

NIH3T3 [12] = test: Modulation of EGF-induced Stat5 phosphorylation in mouse NIH3T3 cells expressing human EGFR at 5 uM preincubated for 3 hrs followed by stimulation with 1 ug/ml EGF for 12 mins by immunoblot analysis; type: cell-based; summary of the method: as §1
[13] = target: Mitogen-activated protein kinase 1 and 3 (ERK2 and ERK1) (Mus musculus) (UniProt P63085+Q63844); test: Modulation of EGF-induced Erk1/2 phosphorylation in mouse NIH3T3 cells expressing human EGFR at 5 uM preincubated for 3 hrs followed by stimulation with 1 ug/ml EGF for 12 mins by immunoblot analysis; type: cell-based
Sequence of Mitogen-activated protein kinase 1 and 3 (ERK2 and ERK1) (Mus musculus) (P63085 whole entry, looked up): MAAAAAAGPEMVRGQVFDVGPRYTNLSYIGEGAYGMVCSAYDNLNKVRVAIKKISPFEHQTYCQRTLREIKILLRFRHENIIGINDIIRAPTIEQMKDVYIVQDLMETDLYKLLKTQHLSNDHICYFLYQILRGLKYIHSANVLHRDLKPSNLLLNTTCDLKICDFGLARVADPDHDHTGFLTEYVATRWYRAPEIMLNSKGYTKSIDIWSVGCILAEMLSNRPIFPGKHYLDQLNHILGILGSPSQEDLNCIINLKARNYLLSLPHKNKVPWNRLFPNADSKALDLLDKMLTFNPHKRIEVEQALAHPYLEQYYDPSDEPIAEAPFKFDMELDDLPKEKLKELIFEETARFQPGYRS
Sequence of Mitogen-activated protein kinase 1 and 3 (ERK2 and ERK1) (Mus musculus) (Q63844 whole entry, looked up): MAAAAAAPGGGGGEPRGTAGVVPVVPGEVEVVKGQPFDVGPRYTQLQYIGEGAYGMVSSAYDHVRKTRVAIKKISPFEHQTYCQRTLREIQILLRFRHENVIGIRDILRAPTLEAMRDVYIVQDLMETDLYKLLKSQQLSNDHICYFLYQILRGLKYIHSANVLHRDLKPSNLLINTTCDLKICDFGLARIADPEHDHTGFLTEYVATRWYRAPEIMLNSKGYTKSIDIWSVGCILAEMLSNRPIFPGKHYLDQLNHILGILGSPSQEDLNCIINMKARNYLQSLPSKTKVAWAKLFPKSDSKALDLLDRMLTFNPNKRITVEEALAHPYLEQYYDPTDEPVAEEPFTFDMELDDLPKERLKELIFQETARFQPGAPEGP
Summary of the method: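 NIH3T3/hEGFR fibroblasts pretreated with or without 5 μM compound for 3 h, then stimulated with 1 μg/ml EGF for 12 min. Whole-cell lysates of equal total protein immunoblotted for phospho and total Stat3, Stat1, Stat5, Erk1/2. Controls were 0.025% DMSO-treated cells. Representative of 2–4 independent determinations.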

[14] = target: T2, Signal transducer and activator of transcription 3; test: Inhibition of orthovandate-induced Stat3 phosphorylation in human U251MG cells at 5 uM for 3 hrs by immunoblot analysis in presence of 10 to 300 uM orthovandate; type: cell-based; details: U-251
Summary of the method: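 U251MG cells treated with 5 μM compound for 3 h without or with 10–300 μM Na3VO4. Whole-cell lysates of equal total protein immunoblotted for pStat3 and Stat3. Controls were 0.025% DMSO. Representative of 2–4 determinations.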

[15] = target: T2, Signal transducer and activator of transcription 3; test: Binding affinity to Stat3 (unknown origin) by NMR analysis
MDA-MB-231 [16] = test: Antiproliferative activity against human MDA-MB-231 cells for 72 hrs by cyquant assay; type: functional, cell-based; details: MDA-MB-231, 72 h
Summary of the method: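 CyQuant proliferation assay after 72 h compound exposure of cultured cells; relative viability normalized to DMSO-treated control; IC50 values derived. Glioma lines grown in RPMI or DMEM with 10% FBS and 1% nonessential amino acids.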

Row | Compound | inhibition (INH) [1] | inhibition (INH) [2] | inhibition (MDA-MB-231 [3]) | Activity (MCF7) | Activity [4] | Activity [5] | inhibition (NIH3T3 [6]) | inhibition [7] | inhibition [8] | inhibition [9] | inhibition [10] | inhibition [11] | inhibition (NIH3T3 [12]) | inhibition [13] | inhibition [14] | Activity [15] | pIC50 (MDA-MB-231 [16])
1 | C/C=C(\C)C(=O)OCC1=C2/C(=C\[C@@]3(C)CC[C@](O)(O3)[C@H](C)C[C@@H]2O)OC1=O | 45% | 25% | Active | Dose-dependent effect | 8% | 36% | inactive | inactive | tde | Dose-dependent effect | Active | inactive | inactive | inactive | Active | Dose-dependent effect | 5.19
2 | C/C=C(\C)C(=O)O[C@H]1C[C@@H](C)[C@]2(O)CC[C@](C)(/C=C3/OC(=O)C(COC(C)=O)=C31)O2 | 45% | 25% | Active | Dose-dependent effect | 49% | 68% | inactive | inactive | tde | Dose-dependent effect | Active | inactive | inactive | inactive | Active | Dose-dependent effect | 5.74
3 | C/C=C(\C)C(=O)O[C@H]1C[C@@H](C)[C@]2(OC)CC[C@](C)(/C=C3/OC(=O)C(COC(C)=O)=C31)O2 | 45% | 25% | Active | Dose-dependent effect | 31% | 49% | inactive | inactive | tde | Dose-dependent effect | Active | inactive | inactive | inactive | Active | Dose-dependent effect | 5.18
